ChEMBL document CHEMBL1949627, “Novel triacsin C analogs as potential antivirals against rotavirus infections” (Eur J Med Chem, 2012)
Calls of active or inactive are those of the source. The rule behind the calls is not given here.

Tests used:
[1] = Cytotoxicity against monkey MA104 cells after 24 hrs; format: cell-based, Macaca mulatta; details: rhesus monkey, read-out: TD50
Method in brief: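 Confluent MA104 cells exposed to a range of compound concentrations for 24 hrs; cytotoxicity read with a non-radioactive cytotoxicity (CytoTox 96) kit; TD50 derived by the Litchfield–Wilcoxon method.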

Rotavirus [2] = experiment: Antiviral activity against Rotavirus Wa in MA104 cells assessed as inhibition of viral replication after 24 hrs by immunofluorescent assay and Western blotting analysis; format: functional, organism-based
MA104 = experiment: Inhibition of lipogenesis in monkey MA104 cells infected with Rotavirus SA11 assessed as inhibition of increase in lipid droplets at 1 uM after 10 hrs by NBD-cholesterol based fluorescence analysis; format: functional, cell-based; details: Macaca mulatta
Method in brief: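 Confluent MA104 cells, mock- or SA11-infected at MOI 10, incubated with compound or 0.1% DMSO in medium with NBD-cholesterol 1 μg/ml and trypsin 1 μg/ml. Fixed at 10 hr post infection in 4% formaldehyde for 10 min, PBS-washed twice; lipid-droplet fluorescence viewed by fluorescence microscopy.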

Rotavirus [3] = experiment: Virucidal activity against Rotavirus SA11 in MA104 cells assessed as reduction in viral titer at 100 uM pretreated for 2 hrs prior infection measured after 12 hrs postinfection by immunofluorescent assay; format: functional, organism-based
Rotavirus [4] = experiment: Antiviral activity against Rotavirus SA11 in MA104 cells assessed as inhibition of viral replication after 24 hrs by immunofluorescent assay and Western blotting analysis; format: functional; details: SA11, MA104, 24 h, read-out: ED50 (the source's name)
Method in brief: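 Confluent MA104 monolayers infected 1 hr, PBS-washed, then given MEM with compound or DMSO (0.1%) plus trypsin 1 μg/ml. VP6 tracked by IFA (methanol fixation, anti-VP6 mAb, FITC secondary) or Western blot (β-actin control). ED50 derived from TCID50 titers at 24 hr post infection, MOI 0.05, by Litchfield–Wilcoxon.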

[5] = Therapeutic index, ratio of TD50 for monkey MA104 cells to ED50 for Rotavirus SA11; format: cell-based; details: read-out: Ratio TD50/ED50
Method in brief: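 TD50: confluent MA104 cells exposed to graded compound concentrations for 24 hrs, cytotoxicity read with CytoTox 96 non-radioactive kit, Litchfield–Wilcoxon fit. ED50: SA11-infected MA104 (MOI 0.05) treated with compound plus trypsin 1 μg/ml, TCID50 titers at 24 hr, Litchfield–Wilcoxon. Index is TD50 divided by ED50.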

Huh-7 = experiment: Inhibition of lipogenesis in human HuH7 cells assessed as inhibition of increase in lipid droplets at 1 uM after 72 hrs by NBD-cholesterol based fluorescence analysis; format: functional, cell-based
Method in brief: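 Confluent uninfected Huh-7 cells, in which lipid droplets form spontaneously, treated with compound or 0.1% DMSO for 72 hrs. Medium then replaced with NBD-cholesterol (1 μg/ml) for a further 12 hrs. Cells fixed in 4% formaldehyde for 10 min, PBS-washed, and lipid-droplet fluorescence examined by fluorescence microscopy.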

Rotavirus [6] = experiment: Virucidal activity against Rotavirus SA11 in MA104 cells assessed as reduction in viral titer at 100 uM pretreated for 2 hrs prior infection measured after 12 hrs postinfection by Western blotting analysis; format: functional, organism-based

SMILES	CC50 at 24 h [1] [µM]	inhibition (Rotavirus [2])	inhibition (MA104)	inhibition (Rotavirus [3])	EC50 (Rotavirus [4]) [µM]	selectivity ratio [5]	inhibition (Huh-7)	inhibition (Rotavirus [6])
CCC/C=C/C/C=C/C=C/CNc1ccc(C(=O)O)cc1	28.5	Active	Active	inactive	0.1	285	Dose-dependent effect	inactive
CCCCCCCCCCC(C)(C)C(=O)Nc1c(OC)cc(OC)cc1OC [CL-976]	8.5	–	–	–	4.3	–	–	–
CCC/C=C/C/C=C/C=C/C=N/NS(=O)(=O)C(C)C	90.2	Active	–	–	9.8	–	–	–
C=C(C)[C@@H]1CC[C@]2(C(=O)O)CC[C@]3(C)[C@H](CC[C@@H]4[C@@]5(C)CC[C@H](O)C(C)(C)[C@@H]5CC[C@]43C)[C@@H]12 [BETULINIC ACID]	27.8	–	–	–	22.5	–	–	–
CCC/C=C/C/C=C/C=C/C=N/NS(=O)(=O)CCl	74	Active	–	–	8.7	–	–	–
C=C1C(=O)O[C@H](CCCCCCCC)[C@H]1C(=O)O	28.5	–	–	–	21.2	–	–	–
Cc1c(C)c2c(c(C)c1O)CCC(C)(COc1ccc(CC3SC(=O)NC3=O)cc1)O2 (stereo unspecified) [TROGLITAZONE]	18.5	–	–	–	5.8	–	–	–
C/C=C/C/C=C/CCC(=O)[C@H]1O[C@H]1C(N)=O [CERULENIN]	56.7	–	–	–	28.5	–	–	–
CCCCCCCCCCCCCCCCNc1ccc(C(=O)O)cc1 [CETABEN]	75.5	–	–	–	11.3	–	–	–
CCC/C=C/C/C=C/C=C/C=N/NN=O [TRIACSIN C]	49.6	–	Active	inactive	0.2	248	Dose-dependent effect	inactive
CCC/C=C/C/C=C/C=C/C=N/N1CCCS1(=O)=O	86.4	Active	Active	–	2.2	–	Dose-dependent effect	–
O=C(Nc1ccccc1)Nc1ccc(-c2ccc(C(=O)[C@@H]3CCC[C@H]3C(=O)O)cc2)cc1	85.4	–	–	–	23.2	–	–	–
CCC/C=C/C/C=C/C=C/C=N/NS(=O)(=O)CCCCl	86.3	Active	–	–	11.5	–	–	–
CCC/C=C/C/C=C/C=C/C=C/C#N	78.8	Active	–	–	21.3	–	–	–
